Assay outcomes (PubChem BioAssay)
Only a selection was taken, and hits are over-represented in it overall.
S1P4 ag – activates the human S1P4 receptor | activation, % at 4.98 µM | O95977 | S1P4-expressing cell line, agonist reporter assay | actives 0.35% (n = 220,000); in the data active = activation above about 11%
Mdm2 ligase inh – blocks human Mdm2 ubiquitin ligase activity; cell-based MDM2 ubiquitination luciferase reporter, 2 h; 0 = plate control, 100 = twice control, blank-subtracted; signal enhancement, % at 5 µM; actives 0.11% (n = 210,000); AID 1230;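 active = signal enhancement of 30% or more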;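 note: luminescence tracks abundance of the self-degrading MDM2-luciferase fusion protein; higher signal means inhibition of MDM2 E3 ligase activity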
Target sequence (Q00987 whole entry, looked up, the tested form may be a part): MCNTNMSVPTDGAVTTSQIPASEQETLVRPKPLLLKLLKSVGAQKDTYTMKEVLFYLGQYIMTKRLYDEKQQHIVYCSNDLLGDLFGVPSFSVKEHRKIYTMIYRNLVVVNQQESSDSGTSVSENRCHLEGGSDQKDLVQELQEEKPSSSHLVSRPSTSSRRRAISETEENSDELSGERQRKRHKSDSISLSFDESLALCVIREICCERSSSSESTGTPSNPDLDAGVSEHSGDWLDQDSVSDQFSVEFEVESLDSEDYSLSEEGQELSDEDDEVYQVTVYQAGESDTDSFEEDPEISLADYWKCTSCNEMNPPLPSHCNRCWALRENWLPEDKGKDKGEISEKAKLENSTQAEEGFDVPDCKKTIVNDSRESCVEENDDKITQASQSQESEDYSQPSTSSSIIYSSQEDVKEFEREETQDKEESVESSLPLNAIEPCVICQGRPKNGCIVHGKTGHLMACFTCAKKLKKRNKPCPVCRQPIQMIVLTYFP
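Test system: stable mammalian line carrying autodegrading MDM2–luciferase fusion reporter; quantity: 2000 cells in each well; times: 4 h cell settling then 2 h compound exposure, 37 °C; detection: luminescence with SteadyLite reagent, 15 min at room temperature; evaluation: percent signal gain over controls, blank-subtracted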
S1P3 antag – blocks the human S1P3 receptor | Q99500 | CHO S1P3 NFAT-BLA reporter, FRET fluorescence, antagonist mode | inhibition, % at 4.98 µM | actives 0.27% (n = 170,000);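 active = inhibition above the plate cutoff, the mean inhibition of test wells on that plate plus 3 SD, cut at about 28% in these data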;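 note: cells challenged with S1P at its EC80 of 0.8 µM; blue over green emission ratio from cleaved BLA substrate after 4 h stimulation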
S1P4 antagonist – human S1P4 receptor antagonism; inhibition, % at 4.98 µM; S1P4-expressing cells, antagonist mode, reporter read-out; actives 0.26% (n = 220,000); O95977; AID 1510; in the data active = inhibition above about 29%
L major viab – inhibitors of Leishmania major promastigote growth; inhibition, % at 10 µM; actives 9% (n = 200,000); Leishmania major promastigotes, resazurin fluorescence viability; AID 1063; in the data active = inhibition above about 50%;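 note: promastigotes grown with compound for 44 hours at 28 °C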
Lmaj promast 1uM – inhibitors of Leishmania major promastigote growth, repeat at 1 uM; shares compounds with L major viab; L. major promastigote growth, resazurin fluorescence, 48 h; inhibition, % at 1 µM; actives 13% (n = 1,100); AID 1258;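 active = inhibition above about 50% in both repeat tests, limit read from the data; inconclusive = one repeat under the set limit, the other over it; inactive = both repeats under the set limit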
S1P4 ag conf – human S1P4 agonism, confirmation | shares compounds with S1P4 ag | S1P4 agonist cell-based reporter assay | activation, % at 4.98 µM | actives 7% (n = 740) | AID 1523; in the data active = activation above about 12%
S1P1 agonist – human S1P1 agonism as S1P4 agonist counter-screen | shares compounds with S1P4 ag | S1P1 agonist cell-based assay, activation | activation, % at 4.98 µM | actives 4% (n = 740) | AID 1563; in the data active = activation above about 21%
Hits are given with their value; 0 = inactive; ? = inconclusive; - = no result given.

SMILES	S1P4 ag	Mdm2 ligase inh	S1P3 antag	S1P4 antagonist	L major viab	Lmaj promast 1uM	others
COc1ccccc1N1C(=O)NC(=O)C2(Cc3cc(C)ccc3N(C)C2)C1=O (stereo not drawn)	0	0	0	0	0	-
O=C1N(c2ccc(Cl)cc2)C(c2cccnc2)N2CCCN12 (stereo not drawn)	0	0	0	0	69	0
COCCNC(=O)c1c(NC(=O)c2ccco2)n(Cc2ccccc2)c2nc3ccccc3nc12	0	0	0	0	0	-
Cc1ccc(-c2nn(Cc3ccccc3)cc2C=O)cc1C	0	0	0	0	54	0
CN1CCC2(CC1)CC(NC=O)c1ccccc1O2 (stereo not drawn)	13	0	0	0	0	-	S1P4 ag conf=0;S1P1 agonist=0
CCC(C)C12CN3CCN(CC(C)(C3)C1O)C2 (stereo not drawn)	0	0	0	0	0	-
CC(C)CCNC(=O)c1c(N)n(CC2CCCO2)c2nc3ccccc3nc12 (stereo not drawn)	12	0	-	0	0	-	S1P4 ag conf=0;S1P1 agonist=0
Cn1c(=O)c2c(ncn2CCCl)n(C)c1=O	0	0	0	0	0	-
CC(=O)NC1CC2CCC(C1)N2 (stereo not drawn)	0	0	0	0	0	-
Cn1cc2c([N+](=O)[O-])cc([N+](=O)[O-])cc2n1	0	0	0	0	100	0
COc1ccccc1C1=NCc2nnc(C)n2-c2ccc(Cl)cc21	0	0	0	0	61	0
Cc1nc2ccccc2c(=O)n1-c1ccc(Cl)cc1[N+](=O)[O-]	0	0	0	0	0	-
CC(C)(O)[C@H]1O[C@H]2CC[C@@]3(C)[C@@](O)(CC[C@H]4Cc5c([nH]c6ccccc56)[C@@]43C)C2=CC1=O	0	0	0	0	94	0
CC(=O)NC1CC2CCCC(C1)N2 (stereo not drawn)	25	0	0	0	0	-	S1P4 ag conf=0;S1P1 agonist=0
CCC1(CC)C(=O)N(Cc2ccccc2)C(=O)N(Cc2ccccc2)C1=O	0	0	-	0	82	?
C[n+]1ccc(-c2ccncc2)cc1	12	0	0	0	0	-	S1P4 ag conf=0;S1P1 agonist=0
Cn1c(O)c(C=NCCc2c[nH]c3ccccc23)c(=O)n(C)c1=O	0	0	-	0	0	-
CCN1CCN(C(c2cccs2)C(C)NC(=O)Oc2ccccc2)CC1 (stereo not drawn)	0	0	0	0	0	-
CN(C)C1=NC(N(C)C)=NP(N(C)C)(N(C)C)=N1	0	0	0	0	0	-
CCCCn1c(N)c(C(=O)NCCN2CCOCC2)c2nc3ccccc3nc21	0	0	0	0	0	-
Cc1sc2ncn(CC(=O)NCCCC(=O)N3CCC4(CC3)OCCO4)c(=O)c2c1C	0	0	-	0	0	-
NC(=O)CSc1nnc([C@@H](N)Cc2c[nH]c3ccccc23)o1	0	0	-	0	0	-
CCOC(=O)c1c(-n2c(C)cc(C=C3C(=O)NC(=O)NC3=O)c2C)sc2c1CCCC2	12	0	-	0	84	-	S1P4 ag conf=29;S1P1 agonist=0
COc1cccc(NP(=O)(Oc2ccccc2)Oc2ccccc2)c1	0	0	0	0	0	-
Cc1ccc(-c2nn(Cc3ccccc3)cc2C=O)cc1	0	0	0	0	0	-
S=C1CN=C(c2ccccc2Cl)c2cc(Cl)ccc2N1	27	0	-	0	0	-	S1P4 ag conf=0;S1P1 agonist=0
COCCCNC(=O)c1c(NC(=O)c2ccccc2Cl)n(Cc2ccccc2)c2nc3ccccc3nc12	12	0	-	0	0	-	S1P4 ag conf=0;S1P1 agonist=0
O=P(Nc1cccnc1)(Oc1ccccc1)Oc1ccccc1	0	0	0	0	93	0
CN(C)C(=O)Oc1ccc(OCc2nc3ccccc3[nH]2)cc1	0	0	0	0	0	-
C[C@@]1(CO)[C@H](O)CC[C@@]2(C)[C@H]1CC[C@H]1C[C@@H]3C[C@@]12CC[C@]3(O)CO	0	-	0	0	100	95
